In ChEMBL document CHEMBL3351818, “Synthesis and biological evaluation of novel 3,4-diaryl-1,2,5-selenadiazol analogues of combretastatin A-4” (Eur J Med Chem, 2014):
Activity calls are given as the source filed them. The rule behind the calls is not given here.

Experiments:
[1] = Antiproliferative activity against human SGC7901 cells after 72 hrs by MTT assay; format: functional, cell-based; conditions: SGC-7901, 72 h
Summary of the method: (§1)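 Cells were seeded at 1–3 × 10⁴/well, depending on growth rate, and grown 24 h. Triplicate wells were then exposed to agents for 72 h at 37 °C in 5% CO₂. IC50 is the concentration giving 50% absorbance reduction versus vehicle, averaged from ≥3 independent experiments. SGC-7901 and HT-1080 were cultured in RPMI-1640 with 10% FBS.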

[2] = Antiproliferative activity against human HT1080 cells after 72 hrs by MTT assay; format: functional, cell-based; conditions: HT-1080, 72 h; summary of the method: as §1
KB = experiment: Antiproliferative activity against human KB cells after 72 hrs by MTT assay; format: functional, cell-based; summary of the method: as §1
Tubulin (Homo sapiens) [3] = target: T1, Tubulin (Homo sapiens) (UniProt P68371+Q9H4B7+P0DPH7+P68366+Q13509+Q71U36+P04350+Q3ZCM7+P07437+P68363+Q9BQE3+Q6PEY2+Q13885+Q9BVA1+Q9BUF5); experiment: Inhibition of tubulin (unknown origin) polymerization measured for 90 mins by fluorescence assay; format: protein-complex assay
Tubulin (Homo sapiens) [4] = target: T1, Tubulin (Homo sapiens); experiment: Inhibition of tubulin (unknown origin) polymerization at 1 uM measured for 90 mins by fluorescence assay; format: protein-complex assay
Tubulin (Homo sapiens) [5] = target: T1, Tubulin (Homo sapiens); experiment: Inhibition of tubulin (unknown origin) polymerization at 2 uM measured for 90 mins by fluorescence assay; format: protein-complex assay
Tubulin (Homo sapiens) [6] = target: T1, Tubulin (Homo sapiens); experiment: Inhibition of tubulin (unknown origin) polymerization at 4 uM measured for 90 mins by fluorescence assay; format: protein-complex assay
Tubulin (Homo sapiens) [7] = target: T1, Tubulin (Homo sapiens); experiment: Inhibition of tubulin (unknown origin) polymerization at 8 uM measured for 90 mins by fluorescence assay; format: protein-complex assay
HT-1080 [8] = experiment: Disruption of microtubule network in human HT1080 cells assessed as cell rounding at 2 times IC50 after 12 hrs by immunofluorescence staining method; format: cell-based
Summary of the method: (§2)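 HT-1080 cells seeded at 1 × 10⁴/well, grown 24 h, then given vehicle or agent for 12 h. Fixed in 4% formaldehyde/PBS 30 min at −20 °C, permeabilised with 0.1% Triton X-100 5 min, and blocked with 5% BSA. Anti-α-tubulin (1:100) applied overnight at 4 °C, then FITC anti-mouse secondary (1:1000) 3 h at 37 °C, with DAPI counterstain.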

[9] = Cell cycle arrest in human HT1080 cells assessed as accumulation at sub-G1 phase at 50 nM after 24 hrs using propidium iodide staining by FACScan flow cytometry; format: functional, cell-based; conditions: HT-1080
Summary of the method: (§3)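 HT-1080 cells (8 × 10⁴) exposed 24 h to test agent or 0.05% DMSO vehicle. Harvested by centrifugation, PBS-washed, fixed in ice-cold 70% ethanol, then RNase-treated 30 min at 37 °C. Propidium iodide 50 µg/mL applied 30 min at 4 °C in the dark before FACScan flow cytometry. Repeated at least three times.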

[10] = Cell cycle arrest in human HT1080 cells assessed as accumulation at G0/G1 phase at 50 nM after 24 hrs using propidium iodide staining by FACScan flow cytometry (Rvb =52.17 %); format: functional, cell-based; conditions: HT-1080; summary of the method: as §3
[11] = Cell cycle arrest in human HT1080 cells assessed as accumulation at S phase at 50 nM after 24 hrs using propidium iodide staining by FACScan flow cytometry (reference value: 18.56 %); format: functional, cell-based; conditions: HT-1080; summary of the method: as §3
[12] = Cell cycle arrest in human HT1080 cells assessed as accumulation at G2/M phase at 50 nM after 24 hrs using propidium iodide staining by FACScan flow cytometry (reference value: 29.27 %); format: functional, cell-based; conditions: HT-1080; summary of the method: as §3
[13] = Cell cycle arrest in human HT1080 cells assessed as accumulation at G2/M phase after 24 hrs using propidium iodide staining by FACScan flow cytometry; format: functional, cell-based; conditions: HT-1080; summary of the method: as §3
[14] = Cell cycle arrest in human HT1080 cells assessed as accumulation at sub-G1 phase at 75 nM after 24 hrs using propidium iodide staining by FACScan flow cytometry; format: functional, cell-based; conditions: HT-1080; summary of the method: as §3
[15] = Cell cycle arrest in human HT1080 cells assessed as accumulation at G0/G1 phase at 75 nM after 24 hrs using propidium iodide staining by FACScan flow cytometry (Rvb =52.17 %); format: functional, cell-based; conditions: HT-1080; summary of the method: as §3
[16] = Cell cycle arrest in human HT1080 cells assessed as accumulation at S phase at 75 nM after 24 hrs using propidium iodide staining by FACScan flow cytometry (reference value: 18.56 %); format: functional, cell-based; conditions: HT-1080; summary of the method: as §3
[17] = Cell cycle arrest in human HT1080 cells assessed as accumulation at G2/M phase at 75 nM after 24 hrs using propidium iodide staining by FACScan flow cytometry (reference value: 29.27 %); format: functional, cell-based; conditions: HT-1080; summary of the method: as §3
[18] = Cell cycle arrest in human HT1080 cells assessed as accumulation at sub-G1 phase at 100 nM after 24 hrs using propidium iodide staining by FACScan flow cytometry; format: functional, cell-based; conditions: HT-1080; summary of the method: as §3
[19] = Cell cycle arrest in human HT1080 cells assessed as accumulation at G0/G1 phase at 100 nM after 24 hrs using propidium iodide staining by FACScan flow cytometry (Rvb =52.17 %); format: functional, cell-based; conditions: HT-1080; summary of the method: as §3
[20] = Cell cycle arrest in human HT1080 cells assessed as accumulation at S phase at 100 nM after 24 hrs using propidium iodide staining by FACScan flow cytometry (reference value: 18.56 %); format: functional, cell-based; conditions: HT-1080; summary of the method: as §3
[21] = Cell cycle arrest in human HT1080 cells assessed as accumulation at G2/M phase at 100 nM after 24 hrs using propidium iodide staining by FACScan flow cytometry (reference value: 29.27 %); format: functional, cell-based; conditions: HT-1080; summary of the method: as §3
[22] = Cell cycle arrest in human HT1080 cells assessed as accumulation at sub-G1 phase at 150 nM after 24 hrs using propidium iodide staining by FACScan flow cytometry; format: functional, cell-based; conditions: HT-1080; summary of the method: as §3
[23] = Cell cycle arrest in human HT1080 cells assessed as accumulation at G0/G1 phase at 150 nM after 24 hrs using propidium iodide staining by FACScan flow cytometry (Rvb =52.17 %); format: functional, cell-based; conditions: HT-1080; summary of the method: as §3
[24] = Cell cycle arrest in human HT1080 cells assessed as accumulation at S phase at 150 nM after 24 hrs using propidium iodide staining by FACScan flow cytometry (reference value: 18.56 %); format: functional, cell-based; conditions: HT-1080; summary of the method: as §3
[25] = Cell cycle arrest in human HT1080 cells assessed as accumulation at G2/M phase at 150 nM after 24 hrs using propidium iodide staining by FACScan flow cytometry (reference value: 29.27 %); format: functional, cell-based; conditions: HT-1080; summary of the method: as §3
[26] = Cell cycle arrest in human HT1080 cells assessed as accumulation at sub-G1 phase at 25 nM after 24 hrs using propidium iodide staining by FACScan flow cytometry; format: functional, cell-based; conditions: HT-1080; summary of the method: as §3
[27] = Cell cycle arrest in human HT1080 cells assessed as accumulation at G0/G1 phase at 25 nM after 24 hrs using propidium iodide staining by FACScan flow cytometry (Rvb =52.17 %); format: functional, cell-based; conditions: HT-1080; summary of the method: as §3
[28] = Cell cycle arrest in human HT1080 cells assessed as accumulation at S phase at 25 nM after 24 hrs using propidium iodide staining by FACScan flow cytometry (reference value: 18.56 %); format: functional, cell-based; conditions: HT-1080; summary of the method: as §3
[29] = Cell cycle arrest in human HT1080 cells assessed as accumulation at G2/M phase at 25 nM after 24 hrs using propidium iodide staining by FACScan flow cytometry (reference value: 29.27 %); format: functional, cell-based; conditions: HT-1080; summary of the method: as §3
HT-1080 [30] = experiment: Disruption of microtubule network in human HT1080 cells assessed as cell detachment at 2 times IC50 after 12 hrs by immunofluorescence staining method; format: cell-based; summary of the method: as §2
HT-1080 [31] = experiment: Disruption of microtubule network in human HT1080 cells assessed as loss of the radial distribution of structured microtubules at 2 times IC50 after 12 hrs by immunofluorescence staining method; format: cell-based; summary of the method: as §2

COc1ccc(-c2n[se]nc2-c2cc(OC)c(OC)c(OC)c2)cc1Br
IC50 [1]: > 30 µM
IC50 [2]: 2.59 µM
IC50 (KB): 3.06 µM

CCOc1ccc(-c2n[se]nc2-c2cc(OC)c(OC)c(OC)c2)cc1
IC50 [1]: 0.23 µM
IC50 [2]: 0.16 µM
IC50 (KB): 0.42 µM

CCOc1ccc(-c2n[se]nc2-c2cc(OC)c(OC)c(OC)c2)cc1N
IC50 [1]: 0.14 µM
IC50 [2]: 10.1 µM
IC50 (KB): 0.099 µM

COc1cc(-c2n[se]nc2-c2ccc3ccccc3c2)cc(OC)c1OC
IC50 [1]: 2.35 µM
IC50 [2]: 1.11 µM
IC50 (KB): 0.77 µM

COc1ccc(-c2n[se]nc2-c2cc(OC)c(OC)c(OC)c2)cc1OCc1ccccc1
IC50 [1]: > 30 µM
IC50 [2]: > 30 µM
IC50 (KB): > 30 µM

COc1ccc(-c2n[se]nc2-c2cc(OC)c(OC)c(OC)c2)cc1
IC50 [1]: 0.063 µM
IC50 [2]: 0.084 µM
IC50 (KB): 0.031 µM

COc1cc(-c2n[se]nc2-c2cccc(OCc3ccccc3)c2)cc(OC)c1OC
IC50 [1]: > 30 µM
IC50 [2]: > 30 µM
IC50 (KB): 10.7 µM

COc1ccc(-c2n[se]nc2-c2cc(OC)c(OC)c(OC)c2)cc1[N+](=O)[O-]
IC50 [1]: > 30 µM
IC50 [2]: 24.8 µM
IC50 (KB): 10.1 µM

COc1ccc(-c2n[se]nc2-c2cc(OC)c(OC)c(OC)c2)cc1O
IC50 [1]: 0.019 µM
IC50 [2]: 0.021 µM
IC50 (KB): 0.0039 µM
inhibition (Tubulin (Homo sapiens) [3]): Dose-dependent effect
inhibition (Tubulin (Homo sapiens) [4]): 20.4%
inhibition (Tubulin (Homo sapiens) [5]): 48.8%
inhibition (Tubulin (Homo sapiens) [6]): 65%
inhibition (Tubulin (Homo sapiens) [7]): 97.6%
Activity (HT-1080 [8]): Active
Activity [9]: 2.47%
Activity [10]: 49.1%
Activity [11]: 16%
Activity [12]: 32.4%
Activity [13]: Dose-dependent effect
Activity [14]: 4.39%
Activity [15]: 37.2%
Activity [16]: 13.3%
Activity [17]: 45.2%
Activity [18]: 18.1%
Activity [19]: 5.46%
Activity [20]: 4.07%
Activity [21]: 72.4%
Activity [22]: 10.9%
Activity [23]: 2.61%
Activity [24]: 5.82%
Activity [25]: 80.7%
Activity [26]: 15.7%
Activity [27]: 3.93%
Activity [28]: 3.1%
Activity [29]: 71.9%
Activity (HT-1080 [30]): Active
Activity (HT-1080 [31]): Active

COc1ccc(-c2n[se]nc2-c2ccc3c(c2)OCO3)cc1[N+](=O)[O-]
IC50 [1]: > 30 µM
IC50 [2]: > 30 µM
IC50 (KB): > 30 µM

c1ccc2cc(-c3n[se]nc3-c3ccc4c(c3)OCO4)ccc2c1
IC50 [1]: 17.3 µM
IC50 [2]: 23.3 µM
IC50 (KB): 10.4 µM

COc1cc(-c2n[se]nc2-c2cccc(O)c2)cc(OC)c1OC
IC50 [1]: > 30 µM
IC50 [2]: 5.98 µM
IC50 (KB): > 30 µM

COc1cc(-c2n[se]nc2-c2ccc(Br)cc2)cc(OC)c1OC
IC50 [1]: 10.9 µM
IC50 [2]: 7.4 µM
IC50 (KB): 7.86 µM

COc1ccc(-c2n[se]nc2-c2ccc3c(c2)OCO3)cc1N
IC50 [1]: > 30 µM
IC50 [2]: 13.5 µM
IC50 (KB): 1.87 µM

COc1cc(-c2n[se]nc2-c2ccc(O)cc2)cc(OC)c1OC
IC50 [1]: > 30 µM
IC50 [2]: 15 µM
IC50 (KB): 15.8 µM

COc1ccc(-c2n[se]nc2-c2ccc3c(c2)OCO3)cc1O
IC50 [1]: 3.68 µM
IC50 [2]: 0.73 µM
IC50 (KB): 2.38 µM

CNc1cc(-c2n[se]nc2-c2cc(OC)c(OC)c(OC)c2)ccc1OC
IC50 [1]: > 30 µM
IC50 [2]: 0.98 µM
IC50 (KB): 1.52 µM

COc1ccc(/C=C\c2cc(OC)c(OC)c(OC)c2)cc1O [COMBRETASTATIN A4]
IC50 [1]: 0.028 µM
IC50 [2]: 0.0076 µM
IC50 (KB): 0.013 µM

COc1ccc(-c2n[se]nc2-c2ccc3c(c2)OCO3)cc1
IC50 [1]: 8.28 µM
IC50 [2]: > 30 µM
IC50 (KB): 5.21 µM

CCOc1ccc(-c2n[se]nc2-c2cc(OC)c(OC)c(OC)c2)cc1Br
IC50 [1]: 12.8 µM
IC50 [2]: 3.46 µM
IC50 (KB): 0.93 µM

COc1cc(-c2n[se]nc2-c2ccc(O)c(Br)c2)cc(OC)c1OC
IC50 [1]: > 30 µM
IC50 [2]: 16.4 µM
IC50 (KB): 4.8 µM

COc1ccc(-c2n[se]nc2-c2cc(OC)c(OC)c(OC)c2)cc1N
IC50 [1]: 0.021 µM
IC50 [2]: 0.026 µM
IC50 (KB): 0.011 µM
